# Assay results: PMC3053052 (Neuropeptides, 2010)
# Assays:
# [1] = test system: STAR and TSPO; settings: systemic alcohol administration; ref Herman et al., 2006; cited from earlier work
# [2] = target: T1, vascular NPY receptors (mainly Y1 subtype), rat testis (Rattus norvegicus, UniProt P21555); assay: Competition binding; settings: 25 nM cold PYY; ^125I-PYY 10,000 cpm/100 μl (22.5 pM); rat testis sections
# T1 sequence (P21555 1-382): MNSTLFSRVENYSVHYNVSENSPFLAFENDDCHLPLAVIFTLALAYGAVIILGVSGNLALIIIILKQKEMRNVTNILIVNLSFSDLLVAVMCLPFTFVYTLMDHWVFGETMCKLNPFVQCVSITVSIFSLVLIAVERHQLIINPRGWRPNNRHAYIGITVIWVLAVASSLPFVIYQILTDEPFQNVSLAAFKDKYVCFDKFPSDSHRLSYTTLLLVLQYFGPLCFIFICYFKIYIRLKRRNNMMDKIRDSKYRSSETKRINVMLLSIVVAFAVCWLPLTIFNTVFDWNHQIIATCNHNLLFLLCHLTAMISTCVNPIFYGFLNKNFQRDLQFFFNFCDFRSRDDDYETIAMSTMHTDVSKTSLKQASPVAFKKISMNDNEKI
# [3] = test system: NPY receptors in seminiferous tubules; assay: In vitro NPY receptor autoradiography, ^125I-PYY binding to seminiferous tubules; design: species or system rat; settings: surrounding seminiferous tubules; 22.5 pM ^125I-PYY, 2,000 Ci/mmol
# How it was run: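 Serial sections of rat testis incubated with 125I-PYY (10,000 cpm/100 μl, 2,000 Ci/mmol, 22.5 pM). Competition run with subtype-selective ligands, including a Y5-selective PP analogue. Rat brain served as positive control. Slides were exposed to film, and signals were matched to adjacent sections stained with H&E, anti-Factor VIII (vessels) or anti-STAR (Leydig cells). Densities were quantified by computer-assisted imaging.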
# [4] = test system: T response to hCG; assay: Plasma testosterone response to hCG after intratesticular; format: in vivo, rat
# How it was run: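 Jugular-cannulated adult male rats, freely moving. Test peptide 5 μg/kg itt or vehicle under isoflurane, 1 h before hCG 1 IU/kg iv. One series pretreated with GnRH antagonist […] iv 2 h before hCG. Blood drawn before and 15, 30, 60, 90 min after hCG. Plasma T measured by commercial kit (sensitivity 0.2 ng/mL), cumulative T summed. N = 5–7; mean ± SEM; ANOVA/repeated measures.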
# [5] = test system: steroidogenic acute regulatory (STAR) protein; assay: Leydig cell STAR protein level after itt NPY; format: in vivo, rat; settings: Leydig cells, Western blot
# How it was run: (§1)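 Decapitation 1 h later. Leydig cells were isolated by collagenase dispersion and Percoll gradient, then lysed in RIPA. 25 μg protein per lane was probed with anti-STAR (1:1,500; 30-kDa form) or anti-TSPO (1:1,000). ECL signal was normalised to β-actin, as % of control.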
# [6] = test system: translocator protein (TSPO); assay: Leydig cell TSPO level after itt NPY; format: in vivo, rat; settings: Leydig cells, Western blot
# How it was run: as §1
# [7] = test system: testes; settings: ref Collin et al., 1998; cited from earlier work
# [8] = test system: plasma LH; settings: ref Pierroz et al., 1999; cited from earlier work
# [9] = test system: explanted GnRH neurons; settings: ref Klenke et al., 2010; cited from earlier work
compound,measurement,setting,value
CCO [alcohol],STAR and TSPO concentrations,[1],significantly decreased STAR and TSPO concentrations
PYY: cold PYY used to assess non-specific binding,displacement of ^125I-PYY binding to testicular blood vessels at 25 nM,[2],Complete displacement
"^125I-PYY: ^125I-PYY (2,000 Ci/mmol; Anawa, Wangen, Switzerland)",^125I-PYY binding (in words),[3],no binding to surrounding seminiferous tubules
neuropeptide Y [NPY],T response to hCG,"[4]; NPY 5 μg/kg itt 1 h before hCG 1.0 U/kg iv, at all times studied (15, 30, 60, 90 min), P<0.01 vs vehicle, N = 5-7/point (Fig. 1)",markedly (P<0.01) blunted the T response to hCG at all times studied
same,basal plasma T levels,"[4]; NPY 5 μg/kg itt, 1 h, vs vehicle, P<0.01, N = 5-7/point (Fig. 1)",significantly (P<0.01) decreased basal plasma T levels
same,cumulative plasma T after hCG,"[4]; vehicle pre-treatment, NPY 5 μg/kg itt, hCG 1 U/kg iv, cumulative T 15, 30, 60 and 90 min after hCG, mean ± SEM, N = 5-7, P<0.01 vs itt vehicle (22.20 ± 3.25)",10.60 ± 0.98R ^a ng T/ ml
same,changes in STAR levels (in words),[5],inconsistent and did not reach statistical significance
same,changes in TSPO levels (in words),[6],inconsistent and did not reach statistical significance
same,vasoconstriction in the testes,[7],reported to cause vasoconstriction in the testes
same,plasma LH levels,[8],lower plasma LH levels
same,neuronal activity of explanted GnRH neurons,[9],inhibits the neuronal activity of explanted GnRH neurons
